The target of data set [1] is TSPO. Conditions: human brain tissue; cited from earlier work.
The test system of data set [2] is TSPO. Kind of data set: in vitro affinity for TSPO in human brain tissue. The data set is classed as binding. To be noted: PBR06 relative to PBR28.
Data set [3] deals with TSPO. Type of data set: in vivo, human. A digest of the protocol:
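Eight healthy volunteers (2 women, 6 men; 32±11 y), each scanned once with each aryloxyanilide radioligand (18F: 170±26 MBq; 11C: 567±84 MBq; i.v. bolus). Dynamic PET on GE Advance. Radial arterial plasma parent separated by radio-HPLC gave the input function. VT fitted from the first 120 min, then divided by per-scan fP. Ten regions; mean ± SD; repeated-measures ANOVA.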

For data set [4], the system named is TSPO. Kind of data set: in vivo affinity ratio from slope of regression of regional VT/fP. Set-up: species or system human. To be noted: VT/fP values in ten brain regions.
The conditions of data set [5]: radiation exposure; cited from earlier work.
In data set [6] the test system is TSPO. To be noted: monkey brain; cited from earlier work.
Data set [7] in a line: kinetics of radioligand in plasma and brain after bolus intravenous injection. The data set is classed as in vivo, human.
A further data set can be described thus: plasma free fraction. The data set is classed as in vitro ADME, human. Conditions: eight subjects.
For data set [8] the following is noted: octanol/phosphate buffer, pH 7.4; cited from earlier work.
In data set [9] the test system is TSPO. Type of data set: binding, human. Conditions: membranes of white blood cells.
Setting [10] is: mean of ten brain regions, eight subjects, 120 min data.

Read-outs that look alike come from different tables or passages of the source. Some results are limits rather than exact numbers.

Turning to `COc1ccc(OC)c(CN(C(=O)CF)c2ccccc2Oc2ccccc2)c1` [PBR06], the Ki at TSPO [1] was 1 nM. The “fold higher in vitro affinity than PBR28” value in the data set on TSPO [2] is 2.5 fold.

In the case of `COc1ccc(OC)c(CN(C(=O)C[18F])c2ccccc2Oc2ccccc2)c1` [^18F-PBR06], the VT in the data set with TSPO [3] (Anterior cingulate) is on record as 2.05±0.42 ml × cm^−3; in the data set on TSPO [3] (Caudate) it was 1.72±0.28 ml × cm^−3; in the data set on TSPO [3] (Cerebellum), 2.26±0.61 ml × cm^−3; with TSPO [3] (Frontal cortex), 2.10±0.40 ml × cm^−3; in the data set on TSPO [3] (Medial temporal cortex) it was 2.05±0.46 ml × cm^−3; with TSPO [3] (Occipital cortex), 2.17±0.40 ml × cm^−3. In addition, the VT was determined as 2.10±0.39 ml × cm^−3 in the data set with TSPO [3] (Parietal cortex); 1.98±0.36 ml × cm^−3 in the data set with TSPO [3] (Putamen); 2.24±0.43 ml × cm^−3 with TSPO [3] (Temporal cortex); 2.37±0.44 ml × cm^−3 with TSPO [3] (Thalamus); 2.1±0.4 ml × cm^−3 in the data set with TSPO [3] (setting [10]). Moreover, the VT/fP is recorded as 97.7±21.5 ml × cm^−3 with TSPO [3] (Anterior cingulate); 83.2±20.3 ml × cm^−3 in the data set on TSPO [3] (Caudate); 108.0±33.4 ml × cm^−3 with TSPO [3] (Cerebellum); 100.3±22.6 ml × cm^−3 with TSPO [3] (Frontal cortex); 97.7±22.8 ml × cm^−3 in the data set with TSPO [3] (Medial temporal cortex); 104.0±24.3 ml × cm^−3 in the data set on TSPO [3] (Occipital cortex). Also, the VT/fP turned out to be 100.3±20.4 ml × cm^−3 in the data set on TSPO [3] (Parietal cortex); 94.8±21.2 ml × cm^−3 in the data set with TSPO [3] (Putamen); 107.4±27.7 ml × cm^−3 in the data set on TSPO [3] (Temporal cortex); 113.6±25.7 ml × cm^−3 with TSPO [3] (Thalamus); 100.7±24.0 ml × cm^−3 in the data set with TSPO [3] (setting [10]). Further, the “95% confidence interval of slope (in vivo affinity ratio)” value in the data set on TSPO [4] was 0.89–1.84. In data set [5], the effective dose is 18.5 µSv/MBq. The “specific binding as part of total uptake” value in the data set on TSPO [6] is recorded as “greater than 90%”. The “time of peak brain uptake of radioactivity” value in data set [7] (human brain, after injection) was at most 5 min. For the same compound, the “time of peak plasma concentration of total parent radioligand” value in data set [7] (human plasma, after injection) is at most 2 min. Besides, in data set [7] (mean of ten regions in eight subjects), the “peak concentration of brain uptake” value is 1.2 SUV. Also, the “peak concentration of brain uptake, range” value in data set [7] (range, ten regions in eight subjects) is on record as 1.0–1.6 SUV. In the data set “plasma free fraction”, the “plasma free fraction (fP)” value is 2.2±0.6%.

Consider `COc1ccccc1CN(C(C)=O)c1cnccc1Oc1ccccc1` [PBR28], for which the Ki on TSPO [1] was 2.5 nM. Moreover, in [8], the “log D” value is on record as 3.0. Also, the “fold lower affinity in non-binders than in the majority (90%) of the population” value in the data set on TSPO [9] is recorded as “about 50 fold”.

As usually defined, the Ki is the equilibrium dissociation constant of an inhibitor or competing ligand from its target. One may read the log D as lipophilicity at a set pH, counting ionised and neutral species.

The values above are taken from article PMC3159870 (European journal of nuclear medicine and molecular imaging, 2010).
